The source of these data is the RNAGym collection of RNA variant scans (doi:10.1126/science.aae0568).

Fewer inactive variants are shown than the library holds.

Sequences and labels used below:
B1: tRNA (parent)
chain: GUUCCGUUGGCGUAAUGGUAACGCGUCUCCCUCCUAAGGAGAAGACUGCGGGUUCGAGUCCCGUACGGAACG

The variants in the series derive from B1. The experiment in a line: yeast fitness relative to wild type (ratio to wild type); higher = fitter; tRNA-Arg(CCU), competitive growth, 37 C, YPD. The procedure, abridged: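 Amplicons of the tRNA-Arg(CCU) gene were sequenced, 100-nucleotide paired-end, from the start population and from each end population of a pooled yeast competition. The competition, in six parallel replicates, lasted 24 hours in YPD at 37°C. Fitness relative to wild type was calculated from changes in genotype frequencies. Genotypes had to have ≥ 100 starting reads, and estimates < 0.5 were set to 0.5.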
As to GUUCCGUUGGCGUAAUGGUAACGCGUCUCCCUCCUAAGGAGAAGAUUGCGGGUUCGAGUUCCGUCCGGAACG, the yeast fitness turned out to be 0.589.
For GUUCCGUUGGCGUAAUGGUAACGCGUCUCCCUCCUAAGGAGAAGAAUGCGGGUUCGAGUUCCGUACGGAACG, the yeast fitness was found to be 0.83.
For GUUCCGUUGGCGUAAUGGUAACGCGUCUCCCUCCUAAGGAGAAGAUUGCGGGUUCGAGUGCGGUACGGAACG the value was no more than 0.5; for GUUCCGUUGGCGUAAUGGUAACGCGUCUCCCUCCUAAGGAGAAGAUUGCGGGUUCGAGUCCCGUAGUGAACG, no more than 0.5; for GUUCCGUUGGCGUAAUGGUAACGCGUCUCCCUCCUAAGGAGAAGUCUGCGGAUUCGAGUCCCGUACGGAUCG, 0.574.
The same measure for GUUCCGUUGGCGUAAUGGUAACGCGUCUCCCUCCUAAGGAGAAGAUUGCGGGUUCGAGUCCCGUACCGAACG: 1.02; for GUUCCGUUGGCGUAAUGGUAACGCGUCUCCCUCCUAAGGAGAAGAGUGCGGGUUCGAAUCCCGUACGGAACG: 0.989.
For GUUCCGUUGGCGUAAUGGUAACGCGUCUCCCUCCUAAGGAGAAGAAUGCGGGUUCGAGUCUCGUACGGAACG, the yeast fitness was found to be 0.901.
For GUUCCGUUGGCGUAAUGGUAACGCGUCUCCCUCCUAAGGAGAAGAGUGCGGGAUCGAGUCCCGUACGGAACG the value was 0.75; for GUUCCGUUGGCGUAAUGGUAACGCGUCUCCCUCCUAAGGAGAAGAUUGCGGGAUCGAGUCCCGUACGGAACG, 0.704.
The same measure for GUUCCGUUGGCGUAAUGGUAACGCGUCUCCCUCCUAAGGAGAAGACAACGGGUUCGAGUCCCGUACGGAACG: 0.867; for GUUCCGUUGGCGUAAUGGUAACGCGUCUCCCUCCUAAGGAGAAGUCUGCGGGUCCGAGUCCCGUACGGAACG: 0.886.
The same measure for GUUCCGUUGGCGUAAUGGUAACGCGUCUCCCUCCUAAGGAGAAGAGUACGGGUUCGAGUCCCGUACGGAACG: 0.998; for GUUCCGUUGGCGUAAUGGUAACGCGUCUCCCUCCUAAGGAGAAGAGUGCGGGUCCGAGUCCCGUACGGCACG: 0.601; for GUUCCGUUGGCGUAAUGGUAACGCGUCUCCCUCCUAAGGAGAAGAAUGCGGGUCCGAGUCCCGUACGGAACG: 0.888.
Consider GUUCCGUUGGCGUAAUGGUAACGCGUCUCCCUCCUAAGGAGAAGUCUGGGGGUUCGAGUCCCGUACGGAUCG, for which the yeast fitness amounted to 0.63.
With GUUCCGUUGGCGUAAUGGUAACGCGUCUCCCUCCUAAGGAGAAGAGUGAGGGUUCGAGUCUCGUACGGAACG, the yeast fitness was 0.597.
The same measure for GUUCCGUUGGCGUAAUGGUAACGCGUCUCCCUCCUAAGGAGAAGAGUGCGGGUUUGAGUCCCGUACGGAACG: 0.769; for GUUCCGUUGGCGUAAUGGUAACGCGUCUCCCUCCUAAGGAGAAGUCUGCGGGUUAGAGUCCCGUACGGAACG: 0.566; for GUUCCGUUGGCGUAAUGGUAACGCGUCUCCCUCCUAAGGAGAAGUCUGCGGGUUGGAGUCCCGUACGGAACG: 0.528.
The same measure for GUUCCGUUGGCGUAAUGGUAACGCGUCUCCCUCCUAAGGAGAAGAAUGCGGGUUCGAGUCUCGUACGGGACG: no more than 0.5; for GUUCCGUUGGCGUAAUGGUAACGCGUCUCCCUCCUAAGGAGAAGAUUGAGGGUUUGAGUCCCGUACGGAACG: 0.678.
The same measure for GUUCCGUUGGCGUAAUGGUAACGCGUCUCCCUCCUAAGGAGAAGUCUGCGGGUUCGAGUCCCGUAUGGAACG: 0.979; for GUUCCGUUGGCGUAAUGGUAACGCGUCUCCCUCCUAAGGAGAAGUCUGCGGGUUCGAGUCCCGUAAGGAACG: 0.649; for GUUCCGUUGGCGUAAUGGUAACGCGUCUCCCUCCUAAGGAGAAGAGUACGGAUUCGAGUCCCGUACGGAACG: 0.913.
As for GUUCCGUUGGCGUAAUGGUAACGCGUCUCCCUCCUAAGGAGAAGAGUGCGGGUGCGAGUCCCGUACGGAACG, the yeast fitness came to 0.527.
The same measure for GUUCCGUUGGCGUAAUGGUAACGCGUCUCCCUCCUAAGGAGAAGAGUGCGGGUACGAGUCCCGUACGGAACG: 0.702; for GUUCCGUUGGCGUAAUGGUAACGCGUCUCCCUCCUAAGGAGAAGUCUGCGGGUUCGAGUCCCCUACGGAACG: 0.542; for GUUCCGUUGGCGUAAUGGUAACGCGUCUCCCUCCUAAGGAGAAGACAGCGGGUUCGAGUCCCGUGCGGAACG: 0.937.
The same measure for GUUCCGUUGGCGUAAUGGUAACGCGUCUCCCUCCUAAGGAGAAGAAUGCGGGUUCGAGUCCCGUACGGAUCG: 1.04; for GUUCCGUUGGCGUAAUGGUAACGCGUCUCCCUCCUAAGGAGAAGUCAGCGGGUUCGAGUCCCGUACGGAACG: 0.786.
For GUUCCGUUGGCGUAAUGGUAACGCGUCUCCCUCCUAAGGAGAAGUCCGCGGGUUCGAGUCCCGUACGGAACG, the yeast fitness turned out to be 0.995.
Turning to GUUCCGUUGGCGUAAUGGUAACGCGUCUCCCUCCUAAGGAGAAGAUUCCGGGUUCGAGUCCUGUACGGAACG, the yeast fitness stood at 1.03.
For GUUCCGUUGGCGUAAUGGUAACGCGUCUCCCUCCUAAGGAGAAGAAUGCGGGUUCGAGUCCUGUACGGUACG the value was 0.735; for GUUCCGUUGGCGUAAUGGUAACGCGUCUCCCUCCUAAGGAGAAGAUUGCAGGUUCGAGUCCCGUAGGGAACG, no more than 0.5.
The same measure for GUUCCGUUGGCGUAAUGGUAACGCGUCUCCCUCCUAAGGAGAAGAUUGCGGGUUCGAGUCCCGUACGAAACG: 0.9.
For GUUCCGUUGGCGUAAUGGUAACGCGUCUCCCUCCUAAGGAGAAGAUUGCGGGUUCGAGUCCCGUACGUAACG the value was 0.857.
As to GUUCCGUUGGCGUAAUGGUAACGCGUCUCCCUCCUAAGGAGAAGAUUGCGGGUUCGAAUCCUGUACGGAACG, the yeast fitness was 0.665.
The same measure for GUUCCGUUGGCGUAAUGGUAACGCGUCUCCCUCCUAAGGAGAAGUCUGCGGGUUCGAGUCCGCUACGGAACG: no more than 0.5; for GUUCCGUUGGCGUAAUGGUAACGCGUCUCCCUCCUAAGGAGAAGAGUGCGGGUUCGGGUCCCGUACGGAACG: 0.987; for GUUCCGUUGGCGUAAUGGUAACGCGUCUCCCUCCUAAGGAGAAGUCUGGGGGUUCGAGUCCCGUACGGAACG: 0.872.
As to GUUCCGUUGGCGUAAUGGUAACGCGUCUCCCUCCUAAGGAGAAGAUUGCGGGUCCGAGUCCCGUACGGAACG, the yeast fitness was found to be 0.717.
For GUUCCGUUGGCGUAAUGGUAACGCGUCUCCCUCCUAAGGAGAAGUCUACGGGUUCGAGUCCCGUAGGGAACG the value was no more than 0.5; for GUUCCGUUGGCGUAAUGGUAACGCGUCUCCCUCCUAAGGAGAAGAUUGCCGGUUCGAGUCCCGUACGGAACG, 0.819; for GUUCCGUUGGCGUAAUGGUAACGCGUCUCCCUCCUAAGGAGAAGUCUGCAGGUUCGAGUCCCGCACGGAACG, 0.72.
For GUUCCGUUGGCGUAAUGGUAACGCGUCUCCCUCCUAAGGAGAAGACAGGGGGUUCGAGUCCCGUACGGAACG the value was 0.767; for GUUCCGUUGGCGUAAUGGUAACGCGUCUCCCUCCUAAGGAGAAGACAGUGGGUUCGAGUCCCGUACGGAACG, 0.913.
The same measure for GUUCCGUUGGCGUAAUGGUAACGCGUCUCCCUCCUAAGGAGAAGAUUGCGGGUUGGAGUCCCGUACGGAACG: 0.65; for GUUCCGUUGGCGUAAUGGUAACGCGUCUCCCUCCUAAGGAGAAGAUUGCGGGUUUGAGUCCCGUACGGAACG: 0.823; for GUUCCGUUGGCGUAAUGGUAACGCGUCUCCCUCCUAAGGAGAAGAUUGCGGGUUCGAGGCCCGUACGGAACG: 0.962.
GUUCCGUUGGCGUAAUGGUAACGCGUCUCCCUCCUAAGGAGAAGAUUGCGGGUUCGAGCCCCGUACGGAACG: the yeast fitness was found to be 1.03.
For GUUCCGUUGGCGUAAUGGUAACGCGUCUCCCUCCUAAGGAGAAGAGUGCGGGUUCGAGUCCAGUACGGAACG the value was 0.873; for GUUCCGUUGGCGUAAUGGUAACGCGUCUCCCUCCUAAGGAGAAGUAUGCGUGUUCGAGUCCCGUACGGAACG, no more than 0.5.
The same measure for GUUCCGUUGGCGUAAUGGUAACGCGUCUCCCUCCUAAGGAGAAGUCUGCGGGUUCGAGUCACGUACAGAACG: no more than 0.5; for GUUCCGUUGGCGUAAUGGUAACGCGUCUCCCUCCUAAGGAGAAGAUUGCGGGUUCAAGUCCCGUACAGAACG: 0.686; for GUUCCGUUGGCGUAAUGGUAACGCGUCUCCCUCCUAAGGAGAAGAAUGCGGGUUCGACUCCCGUACGGAACG: 0.874.
On to GUUCCGUUGGCGUAAUGGUAACGCGUCUCCCUCCUAAGGAGAAGAUUGCGAGUUCGAGUCCCGUACGGAACG, for which the yeast fitness came to 1.02.
For GUUCCGUUGGCGUAAUGGUAACGCGUCUCCCUCCUAAGGAGAAGAUUGCGGGUUCGAGUCCCGUUCGGUACG the value was 0.737; for GUUCCGUUGGCGUAAUGGUAACGCGUCUCCCUCCUAAGGAGAAGAUUGCGGGUUCGAGUCCCGUAUGGAACG, 1.02; for GUUCCGUUGGCGUAAUGGUAACGCGUCUCCCUCCUAAGGAGAAGAUUGCGCGUUCGAGUCCCGAACGGAACG, no more than 0.5.
The same measure for GUUCCGUUGGCGUAAUGGUAACGCGUCUCCCUCCUAAGGAGAAGACAGUGGGUUCGAGUCCCGUCCGGAACG: 0.702; for GUUCCGUUGGCGUAAUGGUAACGCGUCUCCCUCCUAAGGAGAAGAUUCCGGGUUCGAGUCCCGUACGGAACG: 0.951.
The same measure for GUUCCGUUGGCGUAAUGGUAACGCGUCUCCCUCCUAAGGAGAAGACAGCGGGUUCGAGUCCCGUACGGCACG: 0.82.
As to GUUCCGUUGGCGUAAUGGUAACGCGUCUCCCUCCUAAGGAGAAGAGUGCGGGUCCGAGUCCAGUACGGAACG, the yeast fitness is no more than 0.5.
For GUUCCGUUGGCGUAAUGGUAACGCGUCUCCCUCCUAAGGAGAAGACAGCGGGUUCGAGUCCGGUACGGAACG the value was 0.856; for GUUCCGUUGGCGUAAUGGUAACGCGUCUCCCUCCUAAGGAGAAGAAGGCAGGUUCGAGUCCCGUACGGAACG, 0.544.
In the case of GUUCCGUUGGCGUAAUGGUAACGCGUCUCCCUCCUAAGGAGAAGAAUGCAGGUUCGAGUCCCGUACGGAACG, the yeast fitness is 0.925.
For GUUCCGUUGGCGUAAUGGUAACGCGUCUCCCUCCUAAGGAGAAGUCUGCGGGUUCGAGUCCCGAACGGAACG the value was 0.708; for GUUCCGUUGGCGUAAUGGUAACGCGUCUCCCUCCUAAGGAGAAGACAGCGGGUUCGGGUCCCGUACGGAACG, 0.923; for GUUCCGUUGGCGUAAUGGUAACGCGUCUCCCUCCUAAGGAGAAGAGUGCGAAUUCGAGUCCCGUACGGAACG, 0.566.
The same measure for GUUCCGUUGGCGUAAUGGUAACGCGUCUCCCUCCUAAGGAGAAGAUUGCGGCUUCGUGUCCCGUACGGAACG: no more than 0.5; for GUUCCGUUGGCGUAAUGGUAACGCGUCUCCCUCCUAAGGAGAAGUCUGCGGGUUCGAGUCCCGUACGGACCG: 0.987; for GUUCCGUUGGCGUAAUGGUAACGCGUCUCCCUCCUAAGGAGAAGUCUGCGGGUUCCAAUCCCGUUCGGAACG: 0.5.
The same measure for GUUCCGUUGGCGUAAUGGUAACGCGUCUCCCUCCUAAGGAGAAGAUUGCGGGUUCGAGUCCCGUCCGGAACG: 0.997.
Turning to GUUCCGUUGGCGUAAUGGUAACGCGUCUCCCUCCUAAGGAGAAGAAUGCGGGUUCGAGUCCCGUACCGAACG, the yeast fitness was determined as 0.896.
